Reference: ChEMBL document CHEMBL1149394, “Guiding farnesyltransferase inhibitors from an ECLiPS library to the catalytic zinc” (Bioorg Med Chem Lett, 2006)
pIC50: −log10 of the molar value.

Assays:
[1] = target: T1, Protein farnesyltransferase (Homo sapiens, UniProt P49354+P49356); assay: Inhibitory activity against Ha-Ras processing in COS7 cells; type: functional, cell-based, COS-7
[2] = target: T1, Protein farnesyltransferase; assay: Inhibitory activity against farnesyltransferase quantified by SPA assay; type: protein-complex assay
[3] = Cmax in mice at 10 mg/kg, po; type: ADME, organism-based; parameters: dose 10 mg/kg, route oral; settings: mouse, in vivo
Mus musculus = assay: AUC in mice at 10 mg/kg, po; type: ADME, organism-based, Plasma; parameters: dose 10 mg/kg, route oral; settings: in vivo
[4] = target: Geranylgeranyl transferase type I (Homo sapiens, UniProt P49354+P53609); assay: Inhibitory activity against Geranylgeranyltransferase 1; type: protein-complex assay
[5] = Bioavailability in mice; type: ADME, organism-based; settings: mouse, in vivo
[6] = target: T1, Protein farnesyltransferase; assay: Inhibitory activity against Farnesyltransferase quantified by modified SPA assay with improved sensitivity; type: protein-complex assay
In short: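 Scintillation proximity assay, high-sensitivity version. Purified FTase (30 pM final) was pre-incubated with inhibitor or DMSO control (5% v/v final) for 15 min at room temperature. The reaction was started with biotin-CVLS (100 nM final) and run for 60 min at 37 °C. It was quenched with a cold suspension of 250 mM EDTA pH 8.0, 0.5% BSA and SPA beads, then the IC50 was determined.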

Liver microsomes = assay: Metabolic stability in rat liver microsome; type: ADME
In short: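 Rat liver microsomes (cytochrome P450 content 6.7 µM) incubated 60 min at 37 °C with compound at 10 µM, KPi pH 7.4 and freshly prepared NADPH, in 1.0 ml final. Read-out is percent of compound remaining.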

Row | Compound | pIC50 [1] | pIC50 [2] | other results
1 | CCOCC(=O)N1CCN(C2c3ccc(Cl)cc3CCc3cc(Br)cnc32)CC1C(=O)NCc1cccnc1 (configuration not stated) | 6.80 | 7.68 | 
2 | CC(C)NC(=O)N1CCN(C2c3ccc(Cl)cc3CCc3cc(Br)cnc32)CC1C(=O)NCc1cccnc1 (configuration not stated) | 6.85 | 7.33 | 
3 | CCCCC(=O)N1CCN(C2c3ccc(Cl)cc3CCc3cc(Br)cnc32)CC1C(=O)Nc1cccnc1 (configuration not stated) | 7.00 | 7.74 | 
4 | O=C(NCCCn1ccnc1)C1CN(C2c3ccc(Cl)cc3CCc3cc(Br)cnc32)CCN1C(=O)NC1CCCCC1 (stereo in doubt; 41b) | 9.25 | 8.82 | Cmax [3]: 2550 nM; AUC (Mus musculus): 1660 ng·h/mL; pIC50 [4]: < 5.00; bioavailability [5]: 10.6%
5 | CCCCC(=O)N1CCN(C2c3ccc(Cl)cc3CCc3cc(Br)cnc32)CC1C(=O)NCc1c[nH]cn1 (configuration not stated) | 6.68 | 7.35 | 
6 | O=C(NCc1cccnc1)C1CN(C2c3ccc(Cl)cc3CCc3cc(Br)cnc32)CCN1C(=O)NC1CC1 (configuration not stated) | 6.59 | 7.29 | 
7 | O=C(Nc1nncs1)C1CN(C2c3ccc(Cl)cc3CCc3cc(Br)cnc32)CCN1C(=O)NC1CCCCC1 (configuration not stated) | < 5.00 | 6.31 | 
8 | Cc1ccc(CNC(=O)C2CN(C3c4ccc(Cl)cc4CCc4cc(Br)cnc43)CCN2C(=O)NC2CCCCC2)cn1 (configuration not stated) | 6.26 | 7.21 | 
9 | CCCNC(=O)N1CCN(C2c3ccc(Cl)cc3CCc3cc(Br)cnc32)CC1C(=O)NCc1cccnc1 (configuration not stated) | 7.23 | 7.72 | 
10 | O=C(NCc1cccnc1)C1CN(C2c3ccc(Cl)cc3CCc3cc(Br)cnc32)CCN1C(=O)NC1CCCC1 (configuration not stated) | 7.55 | 7.85 | 
11 | CCCCC(=O)N1CCN(C2c3ccc(Cl)cc3CCc3cc(Br)cnc32)CC1C(=O)Nc1cc(C)no1 (configuration not stated) | < 5.35 | 6.25 | 
12 | CCCCNC(=O)N1CCN(C2c3ccc(Cl)cc3CCc3cc(Br)cnc32)CC1C(=O)NCc1cccnc1 (configuration not stated) | 7.35 | 8.04 | 
13 | CC(=O)CCCCC(=O)N1CCN(C2c3ccc(Cl)cc3CCc3cc(Br)cnc32)CC1C(=O)NCc1cccnc1 (configuration not stated) | 7.31 | 8.10 | 
14 | COCCC(=O)N1CCN(C2c3ccc(Cl)cc3CCc3cc(Br)cnc32)CC1C(=O)NCc1cccnc1 (configuration not stated) | 7.00 | 7.70 | 
15 | O=C(NCc1cccnc1)C1CN(C2c3ccc(Cl)cc3CCc3cc(Br)cnc32)CCN1C(=O)NCC1CCCCC1 (configuration not stated) | 7.28 | 8.00 | 
16 | O=C(NCCCc1c[nH]cn1)C1CN(C2c3ccc(Cl)cc3CCc3cc(Br)cnc32)CCN1C(=O)NC1CCCCC1 (configuration not stated) | 8.01 | 7.89 | 
17 | O=C(NCCc1c[nH]cn1)C1CN(C2c3ccc(Cl)cc3CCc3cc(Br)cnc32)CCN1C(=O)NC1CCCCC1 (configuration not stated) | 7.74 | 8.15 | 
18 | CCCCC(=O)N1CCN(C2c3ccc(Cl)cc3CCc3cc(Br)cnc32)CC1C(=O)NCc1cccnc1 (configuration not stated) | 7.19 | 8.24 | 
19 | CC(C)CC(=O)N1CCN(C2c3ccc(Cl)cc3CCc3cc(Br)cnc32)CC1C(=O)NCc1cccnc1 (configuration not stated) | 7.30 | 8.14 | 
20 | O=C(NCCCn1ccnc1)C1CN(C2c3ccc(Cl)cc3CCc3cc(Br)cnc32)CCN1C(=O)NC1CCCCC1 (stereo in doubt; 41a) | 8.92 | 8.70 | pIC50 [6]: 10.00; pIC50 [4]: 4.66; Stability (Liver microsomes): > 95%
21 | CCCCC(=O)N1CCN(C2c3ccc(Cl)cc3CCc3cc(Br)cnc32)CC1C(=O)NCc1ncc[nH]1 (configuration not stated) | < 6.70 | 7.10 | 
22 | O=C(NCc1cccnc1)C1CN(C2c3ccc(Cl)cc3CCc3cc(Br)cnc32)CCN1C(=O)C1CCCCCC1 (configuration not stated) | 7.07 | 7.92 | 

Row | Compound | pIC50 [1] | pIC50 [2] | other results
23 | CC(C)(C)NC(=O)N1CCN(C2c3ccc(Cl)cc3CCc3cc(Br)cnc32)CC1C(=O)NCc1cccnc1 (configuration not stated) | 7.27 | 7.82 | 
24 | Cn1cncc1CCNC(=O)C1CN(C2c3ccc(Cl)cc3CCc3cc(Br)cnc32)CCN1C(=O)NC1CCCCC1 (configuration not stated) | 7.89 | 8.14 | 
25 | CC(=O)CCC(=O)N1CCN(C2c3ccc(Cl)cc3CCc3cc(Br)cnc32)CC1C(=O)NCc1cccnc1 (configuration not stated) | 7.33 | 7.96 | 
26 | CC(=O)CCCC(=O)N1CCN(C2c3ccc(Cl)cc3CCc3cc(Br)cnc32)CC1C(=O)NCc1cccnc1 (configuration not stated) | 7.27 | 8.08 | 
27 | CCCCC(=O)N1CCN(C2c3ccc(Cl)cc3CCc3cc(Br)cnc32)CC1C(=O)Nc1cnccn1 (configuration not stated) | 6.24 | 6.72 | 
28 | O=C(O)CCCC(=O)N1CCN(C2c3ccc(Cl)cc3CCc3cc(Br)cnc32)CC1C(=O)NCc1cccnc1 (configuration not stated) | < 6.70 | 8.15 | 
29 | Cc1noc(C)c1CNC(=O)C1CN(C2c3ccc(Cl)cc3CCc3cc(Br)cnc32)CCN1C(=O)NC1CCCCC1 (configuration not stated) |  | 6.12 | 
30 | CN(C)C(=O)CCC(=O)N1CCN(C2c3ccc(Cl)cc3CCc3cc(Br)cnc32)CC1C(=O)NCc1cccnc1 (configuration not stated) | 7.96 | 7.89 | 
31 | O=C(NCc1cccnc1)C1CN(C2c3ccc(Cl)cc3CCc3cc(Br)cnc32)CCN1C(=O)C1CCCC1 (configuration not stated) | 7.19 | 7.77 | 
32 | COC(=O)CCCCC(=O)N1CCN(C2c3ccc(Cl)cc3CCc3cc(Br)cnc32)CC1C(=O)NCc1cccnc1 (configuration not stated) | 7.21 | 8.10 | 
33 | CC(C)(C)CC(=O)N1CCN(C2c3ccc(Cl)cc3CCc3cc(Br)cnc32)CC1C(=O)NCc1cccnc1 (configuration not stated) | 6.92 | 7.92 | 
34 | O=C(NCCCN1CCCC1=O)C1CN(C2c3ccc(Cl)cc3CCc3cc(Br)cnc32)CCN1C(=O)NC1CCCCC1 (configuration not stated) | 7.70 | 7.85 | 
35 | Cn1cnc(CCNC(=O)C2CN(C3c4ccc(Cl)cc4CCc4cc(Br)cnc43)CCN2C(=O)NC2CCCCC2)c1 (configuration not stated) | 7.04 | 7.59 | 
36 | CCCCC(=O)N1CCN(C2c3ccc(Cl)cc3CCc3cc(Br)cnc32)CC1C(=O)NCc1ccc[n+]([O-])c1 (configuration not stated) | < 6.70 |  | 
37 | O=C(NCc1cccnc1)C1CN(C2c3ccc(Cl)cc3CCc3cc(Br)cnc32)CCN1C(=O)CCC1CCCCC1 (configuration not stated) | 7.42 | 7.70 | 
38 | O=C(NCc1cccnc1)C1CN(C2c3ccc(Cl)cc3CCc3cc(Br)cnc32)CCN1C(=O)NC1CCCCC1 (configuration not stated) | 8.07 | 8.26 | 
39 | CC(C)CNC(=O)N1CCN(C2c3ccc(Cl)cc3CCc3cc(Br)cnc32)CC1C(=O)NCc1cccnc1 (configuration not stated) | 7.28 | 8.10 | 
40 | O=C(NCCCn1ccnc1)C1CN(C2c3ccc(Cl)cc3CCc3cc(Br)cnc32)CCN1C(=O)NC1CCCCC1 (stereo in doubt; 41) | 8.38 | 8.35 | 
41 | CCCCCC(=O)N1CCN(C2c3ccc(Cl)cc3CCc3cc(Br)cnc32)CC1C(=O)NCc1cccnc1 (configuration not stated) | 7.12 | 8.10 | 
42 | O=C(NCc1cccnc1)C1CN(C2c3ccc(Cl)cc3CCc3cc(Br)cnc32)CCN1C(=O)NC1CCCCCC1 (configuration not stated) | 7.28 | 8.04 | 
43 | CCCCC(=O)N1CCN(C2c3ccc(Cl)cc3CCc3cc(Br)cnc32)CC1C(=O)NCCc1c[nH]cn1 (configuration not stated) | 7.22 |  | 
44 | CC(C)(C)OC(=O)N1CCN(C2c3ccc(Cl)cc3CCc3cc(Br)cnc32)CC1C(=O)NCc1cccnc1 (configuration not stated) | < 6.70 | 7.66 | 
